Active and inactive are the calls of the source. The rule behind the calls is not given here.
Columns and labels:
HeLa [1] = assay: Induction of apoptosis in human HeLa cells assessed as live cells after 48 hrs by Annexin V-FITC/propidium iodide staining based flow cytometry (reference value: 92.9%); format: functional
Method in brief: (§1)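 HeLa human cervical cancer cells treated with increasing concentrations or for increasing incubation times. Cells stained with annexin V-FITC and propidium iodide and analysed by FACS. Gating: early apoptotic = annexin+/PI−, late apoptotic = annexin+/PI+.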

HeLa [2] = assay: Antiproliferative activity against human HeLa cells after 48 hrs by MTT assay; format: functional, cell-based
Method in brief: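 HeLa cervical cancer cells, growth inhibition measured by MTT viability assay, and IC50 determined.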

HeLa [3] = assay: Induction of apoptosis in human HeLa cells assessed as necrotic cells after 48 hrs by Annexin V-FITC/propidium iodide staining based flow cytometry (reference value: 0.9%); format: functional; method in brief: as §1
HeLa [4] = assay: Cell cycle arrest in human HeLa cells assessed as accumulation at sub-G1 phase after 48 hrs by propidium iodide staining based flow cytometry (reference value: 4.43%); format: functional
HeLa [5] = assay: Induction of apoptosis in human HeLa cells assessed as late apoptotic cells at 5 uM by Annexin V-FITC/propidium iodide staining based flow cytometry (reference value: 6.9%); format: functional; method in brief: as §1
HeLa [6] = assay: Induction of apoptosis in human HeLa cells assessed as late apoptotic cells after 12 hrs by Annexin V-FITC/propidium iodide staining based flow cytometry (reference value: 3.6%); format: functional; method in brief: as §1
HeLa [7] = assay: Induction of morphological changes in human HeLa cells assessed as chromatin condensation at 10 uM after 48 hrs by DAPI staining based fluorescence microscopic method; format: functional, cell-based
Method in brief: (§2)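 HeLa cells exposed to 10 µM for 48 h, then stained with DAPI. Nuclear shape, size and density (bright condensed, fragmented chromatin, apoptotic bodies) examined by fluorescence microscopy under 358 nm excitation, against untreated control cells.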

HeLa [8] = assay: Induction of apoptosis in human HeLa cells assessed as necrotic cells at 2.5 uM by Annexin V-FITC/propidium iodide staining based flow cytometry (reference value: 2.2%); format: functional; method in brief: as §1
HeLa [9] = assay: Induction of morphological changes in human HeLa cells assessed as apoptotic body formation at 10 uM after 48 hrs by DAPI staining based fluorescence microscopic method; format: functional, cell-based; method in brief: as §2
HeLa [10] = assay: Induction of apoptosis in human HeLa cells assessed as late apoptotic cells after 24 hrs by Annexin V-FITC/propidium iodide staining based flow cytometry (reference value: 3.6%); format: functional; method in brief: as §1
HeLa [11] = assay: Induction of apoptosis in human HeLa cells assessed as live cells at 2.5 uM by Annexin V-FITC/propidium iodide staining based flow cytometry (reference value: 85.2%); format: functional; method in brief: as §1
HeLa [12] = assay: Induction of apoptosis in human HeLa cells assessed as late apoptotic cells at 10 uM by Annexin V-FITC/propidium iodide staining based flow cytometry (reference value: 6.9%); format: functional; method in brief: as §1
HeLa [13] = assay: Induction of apoptosis in human HeLa cells assessed as early apoptotic cells at 10 uM by Annexin V-FITC/propidium iodide staining based flow cytometry (reference value: 5.7%); format: functional; method in brief: as §1
HeLa [14] = assay: Induction of apoptosis in human HeLa cells assessed as early apoptotic cells after 12 hrs by Annexin V-FITC/propidium iodide staining based flow cytometry (reference value: 2.6%); format: functional; method in brief: as §1
HeLa [15] = assay: Cell cycle arrest in human HeLa cells assessed as accumulation at sub-G1 phase up to 10 uM by propidium iodide staining based flow cytometry (reference value: 6.24%); format: functional
HeLa [16] = assay: Induction of apoptosis in human HeLa cells assessed as live cells at 10 uM by Annexin V-FITC/propidium iodide staining based flow cytometry (reference value: 85.2%); format: functional; method in brief: as §1
HeLa [17] = assay: Induction of apoptosis in human HeLa cells assessed as live cells at 5 uM by Annexin V-FITC/propidium iodide staining based flow cytometry (reference value: 85.2%); format: functional; method in brief: as §1
HeLa [18] = assay: Induction of apoptosis in human HeLa cells assessed as necrotic cells after 12 hrs by Annexin V-FITC/propidium iodide staining based flow cytometry (reference value: 0.9%); format: functional; method in brief: as §1
HeLa [19] = assay: Induction of apoptosis in human HeLa cells assessed as necrotic cells at 10 uM by Annexin V-FITC/propidium iodide staining based flow cytometry (reference value: 2.2%); format: functional; method in brief: as §1
HeLa [20] = assay: Induction of apoptosis in human HeLa cells assessed as early apoptotic cells after 48 hrs by Annexin V-FITC/propidium iodide staining based flow cytometry (reference value: 2.6%); format: functional; method in brief: as §1

Question: With COc1cc(NC(=O)c2cccc(-c3cc(=O)c4c(OC)c(OC)c(OC)cc4o3)c2)cc(OC)c1OC as the compound, how does the Activity (HeLa [1]) read?
Answer: 33.2%

Question: And the Activity (HeLa [2])?
Answer: Active

Question: And the Activity (HeLa [3])?
Answer: 3.7%

Question: And the Activity (HeLa [4])?
Answer: 26.61%

Question: And the Activity (HeLa [5])?
Answer: 13.8%

Question: What about the Activity (HeLa [6]) of the same compound?
Answer: 5.5%

Question: And the Activity (HeLa [7])?
Answer: Active

Question: What about the Activity (HeLa [8]) of the same compound?
Answer: 2.4%

Question: What about the Activity (HeLa [9]) of the same compound?
Answer: Active

Question: What about the Activity (HeLa [10]) of the same compound?
Answer: 4.4%

Question: What about the Activity (HeLa [11]) of the same compound?
Answer: 79%

Question: What about the Activity (HeLa [12]) of the same compound?
Answer: 21.2%

Question: What about the Activity (HeLa [13]) of the same compound?
Answer: 22.6%

Question: And the Activity (HeLa [14])?
Answer: 4.2%

Question: What about the Activity (HeLa [15]) of the same compound?
Answer: 19.14%

Question: And the Activity (HeLa [16])?
Answer: 43.7%

Question: And the Activity (HeLa [17])?
Answer: 59.4%

Question: And the Activity (HeLa [18])?
Answer: 1%

Question: And the Activity (HeLa [19])?
Answer: 12.6%

Question: What about the Activity (HeLa [20]) of the same compound?
Answer: 24%
